From ChEMBL document CHEMBL4017549, “Structural Basis of Inhibition of ERα-Coactivator Interaction by High-Affinity N-Terminus Isoaspartic Acid Tethered Helical Peptides” (J Med Chem, 2017) come the findings set out here.

Molecules are shown by their SMILES. Calls of active or inactive are those of the source. The rule behind the calls is not given here.

One may read the IC50 as the concentration that gives 50% inhibition.

For data set [1], the system named is MCF7. Nature of the data set: Cytotoxicity against human MCF7 cells assessed as cell viability up to 100 uM after 24 hrs by MTT assay. Format: functional, cell-based. Summed up:
(§1)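 MTT read-out. 5000−10000 cells/well seeded overnight in their own medium: MCF7 and MCF10A in DMEM with phenol red, 10% FBS, 37 °C, 5% CO2; T47D in RPMI1640 with insulin and 10% FBS; MDA-MB-231 in L-15, 10% FBS, no CO2. Serial peptide dilutions or DMSO for 20 h at 37 °C, then MTT 4 h more; formazan in DMSO, A570.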
Background: Tetrazolium dyes change colour on reduction, which living cells bring about.

Data set [2] relates to MCF7. The data set is described as follows: Cytotoxicity against human MCF7 cells assessed as reduction in cell viability at 1 uM after 24 hrs by MTT assay relative to control. The format is cell-based. As to conditions: mcf7, 24 h.
The subject of data set [3] is MCF7. Nature of the data set: Cytotoxicity against human MCF7 cells assessed as reduction in cell viability at 5 uM after 24 hrs by MTT assay relative to control. The format is cell-based. As to conditions: mcf7, 24 h.
Data set [4] concerns MCF7. The data set is described as follows: Cytotoxicity against human MCF7 cells assessed as cell viability at 20 uM after 24 hrs by MTT assay. The format is functional. Conditions: MCF7, 24 h, read-out: Activity.
Data set [5] relates to MCF7. Nature of the data set: Cytotoxicity against human MCF7 cells assessed as reduction in cell viability after 24 hrs by MTT assay. Format: functional, cell-based. The essentials: as §1
For data set [6], the system named is T47D. The data set is described as follows: Cytotoxicity against human T47D cells assessed as reduction in cell viability up to 40 uM after 24 hrs by MTT assay. Format: functional, cell-based. The essentials: as §1
Data set [7] deals with MCF-10A. The data set is described as follows: Cytotoxicity against human MCF10A cells assessed as reduction in cell viability up to 40 uM after 24 hrs by MTT assay. Format: cell-based. Summed up:
as §1

The test system of data set [8] is MDA-MB-231. The data set is described as follows: Cytotoxicity against human MDA-MB-231 cells assessed as reduction in cell viability up to 40 uM after 24 hrs by MTT assay. Format: functional, cell-based. The essentials:
as §1

Data set [9] concerns the target T1, Estrogen receptor (Homo sapiens) (UniProt P03372).
T1 sequence (whole entry): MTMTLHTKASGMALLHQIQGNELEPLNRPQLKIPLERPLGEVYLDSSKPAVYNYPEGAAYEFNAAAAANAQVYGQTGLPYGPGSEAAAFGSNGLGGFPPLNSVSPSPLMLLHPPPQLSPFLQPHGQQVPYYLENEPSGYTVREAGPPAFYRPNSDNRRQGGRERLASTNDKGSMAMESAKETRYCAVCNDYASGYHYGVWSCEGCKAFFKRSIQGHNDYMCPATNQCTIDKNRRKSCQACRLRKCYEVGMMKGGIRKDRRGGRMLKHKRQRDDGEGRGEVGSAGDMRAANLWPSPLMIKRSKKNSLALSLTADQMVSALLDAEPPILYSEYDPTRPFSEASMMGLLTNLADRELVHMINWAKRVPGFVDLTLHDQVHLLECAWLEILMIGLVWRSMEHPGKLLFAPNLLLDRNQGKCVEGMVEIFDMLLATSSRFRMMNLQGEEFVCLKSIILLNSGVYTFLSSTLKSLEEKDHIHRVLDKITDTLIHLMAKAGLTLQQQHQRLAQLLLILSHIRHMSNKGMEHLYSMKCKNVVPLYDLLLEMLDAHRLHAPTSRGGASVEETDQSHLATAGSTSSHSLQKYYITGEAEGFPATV
The data set is described as follows: Inhibition of ERalpha in human MCF7 cells assessed as downregulation of 17beta-estradiol-mediated pS2 mRNA expression at 5 uM preincubated for 4 hrs followed by 17beta-estradiol addition measured after 16 hrs by quantitative RT-PCR analysis. The format is cell-based. The essentials:
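MCF-7 cells hormone-depleted 72 h in phenol red-free DMEM with 5% charcoal-treated serum, given peptides or DMSO for 4 h, then 100 nM 17β-estradiol or DMSO for 16 h. pS2 mRNA measured by quantitative RT-PCR, normalized to β-actin. Three independent experiments, mean ± SEM.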

In data set [10] the target is T1, Estrogen receptor (Homo sapiens). The data set is described as follows: Inhibition of recombinant human GFP-fused ERalpha LBD (301 to 553 residues) expressed in human […] cells assessed as downregulation of 17beta-estradiol-induced transcription at 5 uM preincubated for 4 hrs followed by E2 addition measured after 20 hrs by dual luciferase reporter gene assay. The format is cell-based. Summed up: (§2)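 U2OS cells in phenol red-free DMEM with 10% charcoal-stripped FBS, transfected 4 h with pEGFP-C1-ERα, 3XERE firefly luciferase reporter and pRL-TK Renilla plasmids. Peptides for 4 h, then 10 nM E2 or DMSO for 20 h. Lysates read by dual-luciferase; firefly normalized to Renilla, then to DMSO-treated control. SEM from more than two independent experiments.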
In general terms: Reporter assays use an easily measured gene product as a stand-in for the process of interest.

Data set [11] has the same target. The data set is described as follows: Inhibition of recombinant human GFP-fused ERalpha LBD (301 to 553 residues) expressed in human […] cells assessed as downregulation of 17beta-estradiol-induced transcription at 5 uM preincubated for 4 hrs followed by E2 addition measured after 20 hrs in presence of tamoxifen by dual luciferase reporter gene assay. The format is cell-based. Summed up: as §2

On to `CC/C(=C(\c1ccccc1)c1ccc(OCCN(C)C)cc1)c1ccccc1` [TAMOXIFEN], for which the outcome in data set [1] was Active. Besides, the Activity in data set [2] and in data set [3] was below 20% each time.
With `CC[C@H](C)[C@@H]1NC(=O)C[C@H](NC(=O)[C@H](CCCNC(=N)N)NC(=O)CCNC(=O)[C@H](Cc2c[nH]c3ccccc23)NC(C)=O)C(=O)NCC(C(=O)N[C@@H](CCCNC(=N)N)C(=O)NC(CC(C)(C)C)C(=O)NC(CC(C)(C)C)C(=O)N[C@@H](CCC(N)=O)C(N)=O)NC(=O)C(CC(C)(C)C)NC1=O` (some centres undefined), in [4], the viability at 20 µM was 14%. In addition, the Activity entry in [5] was “Dose-dependent effect”; in [7] it was “Non-Toxic”; in data set [2], below 20%; in [3], below 20%. The IC50 in [5] (MCF7, 24 h) stood at 12 µM. Besides, in data set [6], the result was Active. In data set [8], the outcome was inactive. Moreover, the inhibition entry in data set [9], in [10] and in data set [11] was “Active” throughout.
